Measurements: ChEMBL document CHEMBL1132456 (J Med Chem, 1999)

Columns and labels:
[1] = test system: Human immunodeficiency virus 3; test: (§1) The compound was tested for inhibition against HIV-III B from C8 166 cell lines; assay type: functional, organism-based; conditions: Human immunodeficiency virus 1, IIIB, C8166
Method in brief: (§2)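 C8166 cells at 90 × 10³ cells/mL infected with 100 TCID₅₀ HIV with or without compound for 2 h at 37 °C. Cells washed, replated at 35 × 10³ cells/200 μL, and kept 5 days with drug. Cytopathic protection and toxicity both read by MTT (OD 490/650 nm). EC₅₀ and IC₅₀ from median effect equation; SI = IC₅₀/EC₅₀.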

[2] = target: Human immunodeficiency virus type 1 reverse transcriptase (Human immunodeficiency virus 1, UniProt Q72547, Y181I); test: In vitro inhibitory activity against HIV-1 mutant Reverse transcriptase containing the single amino acid substitution Y181I
Method in brief: (§3)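 Template poly(rA):oligo(dT) (0.3 μM 3'-OH ends) with 10 μM [3H]dTTP, incubated at 37 °C. Acid-precipitable counts taken on filters. Inhibitor spanned 0.2–5 Ki. Ki came from Lineweaver–Burk and Dixon plots, triplicate runs.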

[3] = target: Human immunodeficiency virus type 1 reverse transcriptase (Human immunodeficiency virus 1, UniProt Q72547, Y188L); test: In vitro inhibitory activity against HIV-1 mutant Reverse transcriptase containing the single amino acid substitution Y188L; method in brief: as §3
[4] = target: Human immunodeficiency virus type 1 reverse transcriptase (Human immunodeficiency virus 1, UniProt Q72547); test: In vitro inhibitory activity against HIV-1 wild type reverse transcriptase (RT)
[5] = target: Human immunodeficiency virus type 1 reverse transcriptase (Human immunodeficiency virus 1, UniProt Q72547, K103N); test: In vitro inhibitory activity against HIV-1 mutant Reverse transcriptase containing the single amino acid substitution K103N; method in brief: as §3
[6] = target: Human immunodeficiency virus type 1 reverse transcriptase (Human immunodeficiency virus 1, UniProt Q72547, L100I); test: In vitro inhibitory activity against HIV-1 mutant Reverse transcriptase containing the single amino acid substitution L100I; method in brief: as §3
[7] = target: Human immunodeficiency virus type 1 reverse transcriptase (Human immunodeficiency virus 1, UniProt Q72547, V106A); test: In vitro inhibitory activity against HIV-1 mutant Reverse transcriptase containing the single amino acid substitution V106A; method in brief: as §3
[8] = The compound was tested for cytotoxicity against 3T3 fibroblast murine cell line.; assay type: cell-based; conditions: mouse, NIH3T3 fibroblast cells; read-out: TC50 (the source's name)
Method in brief: (§4)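 Cells seeded in 96-well plates: human PHA-stimulated lymphocytes 20 000, 3T3 10 000, NSO 3 000, Daudi 300 per well. Graded compound concentrations added 12 h after plating; 48 h exposure. MTT (5 mg/mL stock) added for 2 h at 37 °C, then SDS/DMF extraction buffer overnight. OD read at 570 nm, blank subtracted, reported as OD × 1000.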

[9] = The compound was tested for cytotoxicity against Daudi human cell line.; assay type: cell-based; conditions: Daudi cells, read-out: TC50 (the source's name); method in brief: as §4
[10] = test system: Human immunodeficiency virus 1; test: (§5) The compound was tested for inhibition against HIV-1 from CEM-SS cell lines; assay type: functional, organism-based; conditions: Human immunodeficiency virus 1, CEM-SS
Method in brief: (§6)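 Testing by the NCI AIDS Antiviral Screening Program: protection of HIV-1-infected CEM-SS T4 lymphocytes from cell death, run alongside an AZT control. EC₅₀ is the concentration giving 50% survival of infected cells relative to uninfected untreated controls. IC₅₀ is the concentration giving 50% survival of uninfected cells. SI = IC₅₀/EC₅₀.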

[11] = The compound was tested for cytotoxicity against Human Lymphocytes; conditions: read-out: TC50 (the source's name); method in brief: as §4
[12] = The compound was tested for cytotoxicity against NSO murine cell line.; assay type: cell-based; conditions: mouse, NSO cells; read-out: TC50 (the source's name); method in brief: as §4
CEM-SS [13] = test: The compound was tested for inhibition against HIV-1 from CEM-SS cell lines.; assay type: functional, cell-based; conditions: Homo sapiens; method in brief: as §6
C8166 [14] = test: The compound was tested for inhibition against HIV-III B from C8 166 cell lines.; assay type: functional, cell-based; conditions: Homo sapiens; method in brief: as §2
[15] = test system: Human immunodeficiency virus 3; test: The compound was tested for Anti-viral activity of AZT with compound in C8166 cells infected with HIV-IIIB; assay type: functional, organism-based; conditions: Human immunodeficiency virus 1, IIIB
Method in brief: (§7)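 C8166 cells at 90 × 10³ cells/mL exposed to 100 TCID₅₀ HIV with or without drug (alone, or together with AZT) for 2 h at 37 °C, 5% CO₂. Cells then washed and replated at 35 × 10³ cells/200 μL and cultured 5 days with the same drug levels. Protection from cytopathic effect read by MTT at 490/650 nm; EC₅₀ from median effect equation.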

[16] = test system: Human immunodeficiency virus 3; test: The compound was tested for Anti-viral activity of compound alone in C8166 cells infected with HIV-IIIB; assay type: functional, organism-based; conditions: Human immunodeficiency virus 1, IIIB; method in brief: as §7
[17] = test system: Human immunodeficiency virus 3; test: The compound was tested in presence of AZT for Anti-viral activity of compound in C8166 cells infected with HIV-IIIB; assay type: functional, organism-based; conditions: Human immunodeficiency virus 1, IIIB; method in brief: as §7
[18] = […] index values calculated at 50% viral activity using mutually nonexclusive forms of equation.
Method in brief: (§8)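 Chou–Talalay multiple drug effect analysis of compound combined with AZT in acutely HIV-infected C8166 cells. Combination index computed at 50% effect under the mutually exclusive or mutually nonexclusive assumption.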

[19] = […] index values calculated at 50% viral activity using mutually exclusive forms of equation.; method in brief: as §8
[20] = test system: Human immunodeficiency virus 3; test: The compound was tested in presence of AZT for Anti-viral of compound in C8166 cells infected with HIV-IIIB; assay type: functional, organism-based; conditions: Human immunodeficiency virus 1, IIIB; method in brief: as §7
CEM-SS [21] = test: as §5; assay type: functional, cell-based; conditions: Homo sapiens; method in brief: as §6
C8166 [22] = test: as §1; assay type: functional, cell-based; conditions: Homo sapiens; method in brief: as §2
[23] = The compound was tested for cytotoxicity against NSO murine cell lines.; assay type: cell-based; conditions: mouse, NSO cells; read-out: TC50 (the source's name); method in brief: as §4

| Compound | IC50 [1] | Ki [2] | Ki [3] | Ki [4] | Ki [5] | Ki [6] | Ki [7] | CC50 [8] | CC50 [9] | CC50 [11] | CC50 [12] | EC50 (CEM-SS [13]) | IC50 (CEM-SS [13]) | IC50 (C8166 [14]) | EC50 (C8166 [14]) | also measured |
| --- | --- | --- | --- | --- | --- | --- | --- | --- | --- | --- | --- | --- | --- | --- | --- | --- |
| CCC1(c2cc(F)cc(F)c2)Oc2ccccc2-n2cccc2C1=O (stereo not given) | 17.1 µM | 6.8 µM | > 10 µM | 1.5 µM | 2.7 µM | 1.7 µM | 3 µM |  |  |  |  |  |  |  |  |  |
| CCC1(c2ccc(C)cc2)Oc2ccccc2-n2cccc2C1=O (stereo not given) |  |  |  | 0.97 µM |  |  |  |  |  |  |  |  |  |  |  |  |
| CCC1(c2cccc(OC)c2)Oc2ccccc2-n2cccc2C1=O (stereo not given) | 7 µM | > 10 µM | > 10 µM | 0.06 µM | 0.022 µM | 0.011 µM | 0.01 µM | 210 µM | 280 µM | 200 µM | 230 µM |  |  |  |  | EC50 [10]: 0.04 µM; IC50 [10]: 0.2 µM |
| CCC1(c2cccs2)Oc2cccnc2-n2cccc2C1=O (stereo not given) |  | 0.43 µM | 0.475 µM | 0.093 µM | 0.045 µM | 0.09 µM | 0.09 µM | 35 µM | 29 µM | 30 µM | 26 µM | 0.15 µM | > 2 µM | 20.5 µM |  |  |
| CCC1(c2ccccc2)Oc2cccnc2-n2cccc2C1=O (stereo not given) |  | 4 µM | 1.5 µM | 0.022 µM | 0.3 µM | 0.04 µM | 0.07 µM | 10 µM | 13 µM | 13 µM | 14 µM | 0.069 µM | 3.9 µM | 6 µM | 0.054 µM | EC50 [15]: 0.00317 µM; EC50 [16]: 0.054 µM; EC50 [17]: 0.017 µM; CI [18]: 0.303; CI [19]: 0.302 |
| CCC1(c2cccs2)Oc2ccccc2-n2cccc2C1=O (stereo not given) |  | 0.97 µM | 0.3 µM | 0.03 µM | 0.4 µM | 0.07 µM | 0.11 µM |  |  |  |  | 0.115 µM | 11 µM |  |  |  |
| CCC1(c2cccc(C)c2)Oc2ccccc2-n2cccc2C1=O (stereo not given) | 52 µM | 4 µM | 1.9 µM | 0.07 µM | 1.1 µM | 0.1 µM | 0.25 µM | > 1000 µM | > 1000 µM | > 1000 µM | > 1000 µM |  |  |  |  | EC50 [10]: 0.35 µM; IC50 [10]: 119 µM; EC50 [15]: 0.00325 µM; EC50 [16]: 0.425 µM; EC50 [20]: 0.011 µM; CI [18]: 0.04; CI [19]: 0.04 |
| CCC1(c2cccc(F)c2)Oc2ccccc2-n2cccc2C1=O (stereo not given) |  | 4 µM | 1.5 µM | 0.1 µM | 0.07 µM | 0.16 µM | 0.4 µM | 710 µM | 720 µM | 720 µM | 720 µM |  |  |  |  | EC50 (CEM-SS [21]): 0.072 µM; IC50 (CEM-SS [21]): 2 µM; EC50 (C8166 [22]): 1.1 µM; IC50 (C8166 [22]): 13.8 µM |
| CCC1(c2ccccc2)Oc2ccccc2-n2cccc2C1=O (stereo not given) |  | > 10 µM | > 10 µM | 0.19 µM | 7.7 µM | 0.75 µM | 3.9 µM | 33 µM | 26 µM | 32 µM |  | 0.47 µM |  | 10 µM | 0.8 µM | CC50 [23]: 24 µM |
| CCC1(c2cccc(C)c2)Oc2cccnc2-n2cccc2C1=O (stereo not given) |  | 1.2 µM | 1.5 µM | 0.021 µM | 0.03 µM | 0.044 µM | 0.4 µM | 400 µM | 380 µM | 400 µM | 410 µM | 0.027 µM | > 2 µM | 7.2 µM | 0.27 µM |  |
